Experimental data gathered from unrelated publications.
Lines come from different studies, so protocols differ.
Read-out: enzyme activity
Mode: inhibitor
CHEK2: Serine/threonine-protein kinase Chk2 (CHEK2, Homo sapiens, UniProt O96017)
CHEK2 R145W: Serine/threonine-protein kinase Chk2 (CHEK2, Homo sapiens, UniProt O96017, R145W)

Nc1nc(Nc2ccccc2)sc1C(=O)c1c(F)cccc1F  remaining activity (CHEK2; 10 µM): 30%
Cc1cnc(NC2CCOCC2)nc1-n1cnc(C(=O)NC(CN)c2cc(F)cc(Cl)c2)c1 (centres unmarked)  remaining activity (CHEK2 R145W; radiometric; 1 µM): 79%
CCCOc1ccc(OC)c(F)c1C(=O)c1ccc(C(=O)N[C@@H]2CNC[C@H]2NC(=O)c2ccc3[nH]ncc3c2)cc1  remaining activity (CHEK2 R145W; 10 µM): 21%
COc1cc(Cl)c(C(=O)N[C@@H](CN[C@H]2CC[C@@H](N)CC2)Cc2ccc(C#N)cc2)cc1-c1ccc(CN[C@H](C)c2ccc(C)cc2)o1  remaining activity (CHEK2; 1 µM): 98%
Cc1sc(C(=O)NC2COC2)cc1-n1cc(NC(=O)Nc2c(F)cccc2Cl)cn1  remaining activity (CHEK2; 10 µM): 95.2%
COc1cc(Nc2cnc(C#N)c(O[C@H](C)CN(C)C)n2)ncc1-c1cnn(C)c1  remaining activity (CHEK2; radiometric; 10 µM): 31%
Cc1ccc(NC(=O)c2ccc(C)c(C(F)(F)F)c2)cc1C#Cc1nn(C2CCC(O)CC2)c2ncnc(N)c12 (centres unmarked)  remaining activity (Serine/threonine-protein kinase Chk2 (CHEK2, Homo sapiens, UniProt O96017, I157T); 10 µM): 103%
O=C(Nc1cnn(-c2csc(C(=O)NC3COC3)c2)c1)Nc1ccccc1Cl  remaining activity (CHEK2; 5 µM): 97.8%
CC(C)(C)c1nc(-c2cccc(NS(=O)(=O)c3c(F)cccc3F)c2F)c(-c2ccnc(N)n2)s1  remaining activity (CHEK2; radiometric; 1 µM): 103%
Cc1ccc(C(=O)Nc2ccc(CN3CCN(C)CC3)c(C(F)(F)F)c2)cc1C#Cc1cnc2cccnn12  remaining activity (CHEK2; 23.5 nM): 98%
Oc1cccc(-c2nc(N3CCOCC3)c3oc4ncccc4c3n2)c1  remaining activity (CHEK2; 10 µM): 85%
